The values below come from PMC3773863 (Bioorganic & medicinal chemistry letters, 2013).

Assay [1] deals with Colo205 colon cancer cells. Description: NCI in vitro human tumor cell screen, Colo205. The class given is cell-based. In outline:
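NCI-60 panel screen. GI50 is the log concentration that […]. TGI is the log concentration giving total growth inhibition.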

In assay [2] the test system is RXF 393 renal cancer cells. Briefly: NCI in vitro human tumor cell screen, RXF 393. Format: cell-based. In short, it runs like this: (§1)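 NCI-60 panel screen. GI50 is the log concentration that […]. TGI is the log concentration giving total growth inhibition. LC50 is the log concentration needed to kill 50% of the test population.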

The subject of the next assay is SR leukemia cells. Briefly: NCI in vitro human tumor cell screen, SR. The class given is cell-based.
A further assay relates to M14 melanoma cells. Description: NCI in vitro human tumor cell screen, M14. Format: cell-based. In outline: as §1
The test system of assay [3] is MDA-MB-468 breast cancer cells. Briefly: NCI in vitro human tumor cell screen, MDA-MB-468. Format: cell-based. In short, it runs like this: as §1
In a further assay the test system is SK-MEL-5 melanoma cells. Description: NCI in vitro human tumor cell screen, SK-MEL-5. The class given is cell-based. In short, it runs like this:
as §1

The test system of another assay is NCI-H522 cells. Briefly: MTT anti-proliferation assay, NCI-H522. The class given is cell-based, human. The settings on record: read-out: IC50 proliferation of NCI-H522 cells, 48 h incubation. In short, it runs like this: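 NCI-H522 cells in log-phase growth were exposed at 37 °C to test compound or DMSO vehicle in complete medium for 48 h. They were then given MTT (1 mg/mL in 1X PBS) for 2 h at 37 °C. Absorbance was read at 570 nm and corrected at 630 nm.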

Assay [4] has as its system OVCAR-3 ovarian cancer cells. Description: NCI in vitro human tumor cell screen, OVCAR-3. Format: cell-based. In outline:
as §1

For assay [5], the target named is pure porcine brain tubulin proteins (Sus scrofa, UniProt P02550+P02554). Description: In vitro tubulin polymerization assay. Format: biochemical. The settings on record: GPEM buffer, 37 °C, absorbance 340 nm.
Chain of pure porcine brain tubulin proteins (P02550 whole entry): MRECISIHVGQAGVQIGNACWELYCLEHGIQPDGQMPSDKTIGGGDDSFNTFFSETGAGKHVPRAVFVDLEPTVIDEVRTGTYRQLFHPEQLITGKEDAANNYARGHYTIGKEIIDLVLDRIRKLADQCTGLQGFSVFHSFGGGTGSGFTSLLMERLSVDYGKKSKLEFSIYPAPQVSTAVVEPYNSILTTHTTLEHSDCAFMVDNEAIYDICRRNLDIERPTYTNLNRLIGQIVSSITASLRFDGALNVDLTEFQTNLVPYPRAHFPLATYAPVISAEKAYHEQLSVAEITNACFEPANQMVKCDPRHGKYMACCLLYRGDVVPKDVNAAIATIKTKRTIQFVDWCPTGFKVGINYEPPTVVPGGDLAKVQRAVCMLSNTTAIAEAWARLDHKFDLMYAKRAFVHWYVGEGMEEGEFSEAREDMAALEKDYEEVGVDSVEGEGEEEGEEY
Chain of pure porcine brain tubulin proteins (P02554 whole entry): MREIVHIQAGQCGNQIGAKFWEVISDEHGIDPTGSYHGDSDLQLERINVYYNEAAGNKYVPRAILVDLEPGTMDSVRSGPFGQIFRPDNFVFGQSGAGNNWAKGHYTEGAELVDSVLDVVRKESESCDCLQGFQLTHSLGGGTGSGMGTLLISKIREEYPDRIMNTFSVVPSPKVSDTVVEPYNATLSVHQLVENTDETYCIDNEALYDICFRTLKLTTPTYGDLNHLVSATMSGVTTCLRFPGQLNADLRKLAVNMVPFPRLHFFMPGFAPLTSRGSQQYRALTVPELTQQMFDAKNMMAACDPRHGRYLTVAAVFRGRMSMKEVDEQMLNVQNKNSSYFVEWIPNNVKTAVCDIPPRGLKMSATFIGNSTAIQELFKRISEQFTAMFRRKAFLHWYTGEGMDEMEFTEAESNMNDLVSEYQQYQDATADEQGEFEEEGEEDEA
For assay [6], the system named is MDA-MB-435 melanoma cells. Briefly: NCI in vitro human tumor cell screen, MDA-MB-435. The class given is cell-based.
Assay [7] concerns DU-145 prostate cancer cells. Briefly: NCI in vitro human tumor cell screen, DU-145. Format: cell-based. In short, it runs like this: as §1
For assay [8], the system named is NCI/ADR-RES ovarian cancer cells. Description: NCI in vitro human tumor cell screen, NCI/ADR-RES. The class given is cell-based. In outline: as §1
In assay [9] the test system is SK-OV-3 ovarian cancer cells. Description: NCI in vitro human tumor cell screen, SK-OV-3. The class given is cell-based. In short, it runs like this:
as §1

Assay [10] has as its system NCI-H522 non-small cell lung cancer cells. Description: NCI in vitro human tumor cell screen, NCI-H522. Format: cell-based.
The next assay has as its system SF-295 CNS cancer cells. Description: NCI in vitro human tumor cell screen, SF-295. The class given is cell-based. In outline:
as §1

Assay [11] concerns α-tubulin and β-tubulin in NCI-H522 cells. Briefly: In vivo tubulin assembly assay. Format: cell-based, human. Particulars: 24 h, 6h 10, 30, 100 nM, vincristine and paclitaxel 100 nM.

With “2-(3-hydroxy-5-methoxyphenyl)-6-pyrrolidin-1-ylquinolin-4-one [Compound 6h]”, the logGI50 is −7.27 in assay [1]; −7.39 in assay [2]; less than −8.00 in the assay with SR leukemia cells; −7.52 in the assay on M14 melanoma cells; −6.58 in assay [3]; −7.61 in the assay on SK-MEL-5 melanoma cells. Moreover, the logGI50 in [4] was −7.63; in [6], less than −8.00; in assay [7] it was −7.51; in [8], −7.21; in assay [9] it was −7.63; in assay [10] it was less than −8.00. The logGI50 in the assay with SF-295 CNS cancer cells was −6.96. Moreover, the logTGI is recorded as −6.66 in assay [1]; −4.62 in [2]; more than −4.00 with SR leukemia cells; −4.80 in the assay on M14 melanoma cells; −5.70 in assay [3]; −7.18 in the assay with SK-MEL-5 melanoma cells. Besides, the logTGI in assay [4] was −7.05; in assay [6], −7.53; in [7], −6.59; in [8], −6.29; in assay [9], −4.60; in assay [10] it was less than −8.00. The compound further displayed a logTGI with SF-295 CNS cancer cells of −4.95. Besides, the logLC50 was more than −4.00 in [2]; more than −4.00 in the assay with SR leukemia cells; more than −4.00 with M14 melanoma cells; more than −4.00 in assay [3]; −6.31 with SK-MEL-5 melanoma cells; −5.19 in assay [4]. The logLC50 in assay [7] was more than −4.00; in assay [8], more than −4.00; in assay [9] it was more than −4.00; in [10], −5.41; in the assay with SF-295 CNS cancer cells it was more than −4.00. In the assay with NCI-H522 cells, the IC50 was 42.3 ± 1.2 nM. In addition, in [5], the “effect on tubulin polymerization” value is “inhibited tubulin polymerization in a concentration-dependent manner”.

On to `CC(=O)O[C@H]1C(=O)[C@@]2(C)[C@H]([C@H](OC(=O)c3ccccc3)[C@]3(O)C[C@H](OC(=O)[C@H](O)[C@@H](NC(=O)c4ccccc4)c4ccccc4)C(C)=C1C3(C)C)[C@]1(OC(C)=O)CO[C@@H]1C[C@@H]2O` [paclitaxel], for which the “effect on α-tubulin and β-tubulin in the cytoskeletal fraction” value in assay [11] is reported as “caused tubulin polymerization”.

In the case of `CC[C@]1(O)C[C@@H]2CN(CCc3c([nH]c4ccccc34)[C@@](C(=O)OC)(c3cc4c(cc3OC)N(C)[C@H]3[C@@](O)(C(=O)OC)[C@H](OC(C)=O)[C@]5(CC)C=CCN6CC[C@]43[C@@H]65)C2)C1` [vinblastine], the “effect on tubulin polymerization” value in assay [5] is on record as “inhibited tubulin polymerization”.

Turning to `CC[C@]1(O)C[C@H]2CN(CCc3c([nH]c4ccccc34)[C@@](C(=O)OC)(c3cc4c(cc3OC)N(C=O)[C@H]3[C@@](O)(C(=O)OC)[C@H](OC(C)=O)[C@]5(CC)C=CCN6CC[C@]43[C@@H]65)C2)C1` [vincristine], the “effect on tubulin polymerization” value in assay [5] was “inhibited tubulin polymerization”.
